Calls of active or inactive are those of the source. The rule behind the calls is not given here.
Tests used:
[1] = system: Nucleoside diphosphate kinase B (Homo sapiens), P22392 [F60A]; assay: Binding affinity to N-terminal NT-647-NHS labeled NM23-H2 F60A mutant (unknown origin) up to 50 uM by SPR analysis
[2] = target: T1, Nucleoside diphosphate kinase B (Homo sapiens, UniProt P22392); assay: Binding affinity to N-terminal NT-647-NHS labeled NM23-H2 (unknown origin) after 30 mins by MST analysis
T1 sequence (P22392 whole entry): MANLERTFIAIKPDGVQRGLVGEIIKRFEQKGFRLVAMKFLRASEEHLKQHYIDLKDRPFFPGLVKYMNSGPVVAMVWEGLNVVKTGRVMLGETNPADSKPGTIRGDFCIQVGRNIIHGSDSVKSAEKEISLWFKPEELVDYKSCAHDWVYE
Method in brief: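 NM23-H2 N-terminally labeled with RED-NHS dye (20 μM protein, 30 min dark, RT), free dye removed; 200 nM labeled protein with compound from 500 μM, 16 twofold steps, 30 min RT in 50 mM Tris-HCl pH 7.4, 150 mM NaCl, 10 mM MgCl2, 0.05% Tween-20; KD at half-plateau.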

[3] = target: T2, Nucleoside diphosphate kinase B (Homo sapiens, UniProt P22392, G113F); assay: Binding affinity to NM23-H2 G113F mutant (unknown origin) by SPR analysis
T2 sequence (P22392 whole entry G113F): as the sequence (P22392 whole entry) above, with G113F counted along it

[4] = target: T2, Nucleoside diphosphate kinase B; assay: Binding affinity to N-terminal NT-647-NHS labeled NM23-H2 G113F mutant (unknown origin) after 30 mins by MST analysis
[5] = Binding affinity to biotin-labeled Pu22 c-myc G-quadruplex DNA (unknown origin) at 40 uM after 30 mins by SPR analysis
[6] = target: T1, Nucleoside diphosphate kinase B; assay: Binding affinity to NM23-H2 in human SiHa cells assessed as disruption of protein interaction with c-myc G-quadruplex DNA by measuring decrease in c-MYC mRNA level after 9 hrs by RT-PCR analysis; assay type: cell-based
Method in brief: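 SiHa cells treated at 0, 0.5, 1.0, 2.0 μM for 9 h; TRIzol RNA, 1.5 μg reverse-transcribed with oligo(dT); semiquantitative PCR, 30 cycles, 58 °C annealing; bands normalized to β-actin, untreated 100%; three repeats.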

[7] = Cell cycle arrest in mouse primary mesangial cells at 2 uM after 9 to 48 hrs by propidium iodide staining based flow cytometry method
SiHa [8] = assay: Cell cycle arrest in human SiHa cells assessed as accumulation at G2/M phase at 2 uM after 3 hrs by propidium iodide staining based flow cytometry (reference value: 39%); assay type: functional
Method in brief: (§1)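 SiHa cells plated 24 h, treated at 2 μM for 3–48 h; fixed in ice-cold 70% ethanol overnight, RNase A 20 μg/mL 37 °C 30 min, PI-stained, flow cytometry at 488 nm; phase percentages quantified; at least three experiments.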

SiHa [9] = assay: Induction of apoptosis in human SiHa cells assessed as early apoptotic cells at 1 uM after 48 hrs by Annexin V-FITC/propidium iodide based flow cytometric analysis (reference value: 1.4 %); assay type: functional
SiHa [10] = assay: Induction of apoptosis in human SiHa cells assessed as late apoptotic cells at 2 uM after 48 hrs by Annexin V-FITC/propidium iodide based flow cytometric analysis (reference value: 0.7 %); assay type: functional
SiHa [11] = assay: Down regulation of cyclin D1 expression in human SiHa cells at 0.5 to 2 uM after 24 to 48 hrs by Western blot analysis; assay type: functional, cell-based
Method in brief: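 SiHa cells (2.0 × 10^5) treated with compound at various concentrations for 24 or 48 h, then lysed at 4 °C. Protein measured by BCA; 30 μg run on 10% SDS-PAGE and transferred to nitrocellulose. Membranes blocked in 5% milk, probed with primary antibodies overnight at 4 °C, then HRP secondary for 2 h, and detected by chemiluminescence. Bands quantified by densitometry; at least three experiments.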

SiHa [12] = assay: Cell cycle arrest in human SiHa cells assessed as accumulation at G0/G1 phase at 2 uM after 3 hrs by propidium iodide staining based flow cytometry (reference value: 48%); assay type: functional; method in brief: as §1
SiHa [13] = assay: Cell cycle arrest in human SiHa cells assessed as accumulation at G2/M phase at 2 uM after 9 hrs by propidium iodide staining based flow cytometry (reference value: 39 %); assay type: functional
Method in brief: (§2)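 SiHa cells (2.0 × 10^5 per well) plated 24 h, then exposed to 2 μM compound or left untreated for 3, 6, 9, 12, 24, 36 or 48 h. Cells washed in PBS, fixed overnight in ice-cold 70% ethanol, treated with 20 μg/mL RNase A for 30 min at 37 °C, stained with PI, and read by flow cytometry at 488 nm. Phase percentages compared with untreated control; at least three experiments.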

SiHa [14] = assay: Cell cycle arrest in human SiHa cells assessed as accumulation at S phase at 2 uM after 12 hrs by propidium iodide staining based flow cytometry (reference value: 13 %); assay type: functional; method in brief: as §2
SiHa [15] = assay: Cell cycle arrest in human SiHa cells assessed as accumulation at G0/G1 phase at 2 uM after 24 hrs by propidium iodide staining based flow cytometry (reference value: 48 %); assay type: functional; method in brief: as §1
SiHa [16] = assay: Cell cycle arrest in human SiHa cells assessed as accumulation at G0/G1 phase at 2 uM after 36 hrs by propidium iodide staining based flow cytometry (reference value: 48 %); assay type: functional; method in brief: as §1
SiHa [17] = assay: Cell cycle arrest in human SiHa cells assessed as accumulation at G0/G1 phase at 2 uM after 48 hrs by propidium iodide staining based flow cytometry (reference value: 48 %); assay type: functional; method in brief: as §1
SiHa [18] = assay: Cell cycle arrest in human SiHa cells assessed as accumulation at sub-G1 phase at 2 uM after 24 hrs by propidium iodide staining based flow cytometry relative to control; assay type: functional; method in brief: as §2
SiHa [19] = assay: Antiproliferative activity against human SiHa cells up to 100 hrs by real-time cellular activity assay; assay type: functional, cell-based
Method in brief: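 Impedance-based real-time cell analysis at 37 °C, 5% CO2: 100 μL of 20 000 cells/mL added over medium background, settled 20 min, dosed after 24 h; read every 2 min for 2 h, then every 15 min to end; three repeats.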

SiHa [20] = assay: Antiproliferative activity against human SiHa cells harboring NM23-H2 siRNA up to 2 uM after 24 hrs by real-time cellular activity assay; assay type: functional, cell-based
Method in brief: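 SiHa cells precultured 24 h, transfected with 30 nM NM23-H2 siRNA for 6 h, dosed up to 2 μM 24 h after siRNA; growth followed by impedance-based real-time cell analysis.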

Mus musculus [21] = assay: Toxicity in BALB/C nude mouse xenografted with human SiHa cells at 2.5 to 5 mg/kg, ip administered daily after 3 weeks; assay type: organism-based; conditions: in vivo, 504 h
Method in brief: (§3)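 SiHa cells implanted in the right armpit of BALB/c nu/nu mice. At approximately 50 mm3, mice randomized (n = 8/group) to vehicle, compound 2.5 or 5.0 mg/kg, or doxorubicin 1.0 mg/kg, given ip daily for 3 weeks. Body weight and signs of pain, distress or discomfort monitored; tumors excised and weighed. Data given as mean ± SEM, t test against vehicle.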

SiHa [22] = assay: Antitumor activity against human SiHa cells xenografted in BALB/C nude mouse assessed as tumor weight at 2.5 mg/kg, ip administered daily after 3 weeks (reference value: 511.6 mg); assay type: functional
Mus musculus [23] = assay: Toxicity in BALB/C nude mouse xenografted with human SiHa cells assessed as pain at 2.5 to 5 mg/kg, ip administered daily after 3 weeks; assay type: organism-based; conditions: in vivo, 504 h; method in brief: as §3
SiHa [24] = assay: Induction of apoptosis in human SiHa cells assessed as necrotic cells at 0.5 uM after 48 hrs by Annexin V-FITC/propidium iodide based flow cytometric analysis (reference value: 0.3%); assay type: functional
SiHa [25] = assay: Induction of apoptosis in human SiHa cells assessed as necrotic cells at 2 uM after 48 hrs by Annexin V-FITC/propidium iodide based flow cytometric analysis (reference value: 0.3%); assay type: functional

Chain of Nucleoside diphosphate kinase B (Homo sapiens), P22392 [F60A] (P22392 whole entry F60A): as the sequence (P22392 whole entry) above, with F60A counted along it

- Activity [1]: inactive
- Kd [2]: 2 µM
- Kd [3]: 15.5 µM
- Kd [4]: 13.5 µM
- Activity [5]: inactive
- Activity [6]: Dose-dependent effect
SMILES: CN(C)CCCNc1cc2nc3n(c(=O)c2cc1F)CC/C3=C\c1ccc(OCc2ccccc2)cc1O
- Activity [7]: Non-Toxic
- Activity (SiHa [8]): 38%
- Activity (SiHa [9]): 80.7%
- Activity (SiHa [10]): 90.3%
- Activity (SiHa [11]): Active
- Activity (SiHa [12]): 51%
- Activity (SiHa [13]): 21%
- Activity (SiHa [14]): 11%
- Activity (SiHa [15]): 22%
- Activity (SiHa [16]): 1%
- Activity (SiHa [17]): 0%
- Activity (SiHa [18]): 64%
- Activity (SiHa [19]): Dose-dependent effect
- Activity (SiHa [20]): inactive
- Activity (Mus musculus [21]): Non-Toxic
- Activity (SiHa [22]): 265.9 mg
- Activity (Mus musculus [23]): Non-Toxic
- Activity (SiHa [24]): 0.3%
- Activity (SiHa [25]): 2.2%
